# Published values from different studies.
# Matrix: plasma
# Route: oral
SMILES,host,dose,bioavailability [%]
O=C1CC[C@H](N2Cc3cc(N4CCN(CC5CCN(c6ccc([C@@H]7c8ccc(O)cc8CC[C@@H]7c7ccccc7)cc6)CC5)CC4)ccc3C2=O)C(=O)N1,female Sprague-Dawley rat,20 mg/kg,24.2
CC(/C=C/C=C(\C)C(=O)O)=C\C=C\C=C(C)\C=C\C=C(/C)C(=O)O,female Wistar rat,20 mg/kg,55 to 66
CC1(CN)CCN(c2cnc3c(Sc4ccncc4Cl)n[nH]c3n2)CC1,male Sprague-Dawley rat,10 mg/kg,42.5
CN1Cc2c(N)cccc2C(=O)N1C1CCC(=O)NC1=O (stereo not shown),male Sprague-Dawley rat,3 mg/kg,82.5
Cc1c(C(=O)O)ccc2c3n(nc12)[C@@H]1[C@H](C3)N(CC2CC2)[C@@]2(C(=O)Nc3cc(Cl)ccc32)[C@H]1c1cccc(Cl)c1F,male rat,2 mg/kg,55
N#C[C@@]12C[C@@H]1[C@@H](n1cnc3c(N[C@@H](C4CCC4)C4CC4)nc(I)nc31)[C@H](O)[C@@H]2O,male Wistar rat,1 mg/kg,7.18
CC(=Nc1ccc(N=Cc2cnccn2)cc1)N(C)C,male Sprague-Dawley rat,200 mg/kg,12
CC(=O)CC(=O)C1CC(C)C(=O)C1=O (stereo not shown),male Sprague-Dawley rat,100 mg/kg,100
Nc1ccc(/C=C/C(=O)NCc2cc3cc(-c4ccc(C(=O)N5CCC(F)(F)CC5)cc4)cc(-c4ccc(F)cc4)c3o2)cn1,rat,3 mg/kg,19.6
O=C(C=Cc1ccccc1)Nc1cc(-c2ccnc(N3CCC(O)CC3)c2)ccn1,female Sprague-Dawley rat,50 mg/kg,~38.5
